Source: ChEMBL document CHEMBL1138363, “N,N'-dihydroxyamidines: a new prodrug principle to improve the oral bioavailability of amidines” (J Med Chem, 2007)

Experiments:
Settings in all cases: in vivo
[1] = Tmax in po dosed pig; format: ADME, organism-based, Sus scrofa
Method in brief: (§1)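 Prodrug given orally to three pigs at 10 mg/kg body weight. Heparinized blood samples were centrifuged at 1500g for 10 min at 4 °C, stored at -80 °C and worked up by solid-phase extraction. Some samples were pretreated with β-glucuronidase/sulfatase. Benzamidine and benzamidoxime were measured in plasma by HPLC. Pharmacokinetic parameters were estimated for each pig from the plasma concentration-time curves.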

Sus scrofa [2] = experiment: Plasma concentration in pig at 10 mg/kg, po; format: ADME, organism-based; parameters: dose 10 mg/kg, route oral; method in brief: as §1
[3] = Cmax in po dosed pig; format: ADME, organism-based, Sus scrofa; parameters: route oral; method in brief: as §1
Sus scrofa [4] = experiment: AUC in po dosed pig; format: ADME, organism-based, Plasma; method in brief: as §1
[5] = Oral bioavailability in pig; format: ADME, organism-based, Sus scrofa; method in brief: as §1
[6] = Half life in po dosed pig; format: ADME, organism-based, Sus scrofa; method in brief: as §1
[7] = Mean resident time in po dosed pig; format: ADME, organism-based, Sus scrofa; method in brief: as §1
Sus scrofa [8] = experiment: Clearance in po dosed pig; format: ADME, organism-based; method in brief: as §1
Sus scrofa [9] = experiment: Volume of distribution in po dosed pig; format: ADME, organism-based; method in brief: as §1

Tmax [1]	concentration (Sus scrofa [2])	Cmax [3]	AUC (Sus scrofa [4])	bioavailability [5]	half-life [6]	MRT [7]	CL (Sus scrofa [8])	Vd (Sus scrofa [9])	Structure (SMILES)
2 h	13.7 µM	13.7 µM	98.7 µM·h	91%	3.7 h	6.16 h	30 mL/min/kg	7.91 L/kg	N=C(N)c1ccccc1 [BENZAMIDINE]
	0.4 µM								NC(=NO)c1ccccc1 [BENZAMIDOXIME]
